NPR2 activator: GC-B (human) receptor activation; 0.11% of 370,000 active; HEK293-GC-B cells, CNP EC30, cGMP TR-FRET; 0% at EC30 CNP, 100% saturating CNP; activation, % at 10 µM; P20594;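 active means activation at 10 µM reaching about 35% in either raw or pattern-adjusted values, limit read from the data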
Tb MetRS inh: Trypanosoma brucei MetRS inhibition; purified T. brucei MetRS, ATP depletion, Kinase-Glo luminescence; inhibition, % at 11.9 µM; 0.4% of 360,000 active;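 active means inhibition above a per-plate cutoff of the control wells' mean inhibition plus 3 SD, cut at about 5.5% in these data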
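assay system = parasite MetRS enzyme | timing = 15 min preincubation, 2 h reaction, all 25 °C | evaluation = percent inhibition relative to median high and low control wells | medium = HEPES buffer containing pyrophosphatase, BSA, spermine, DTT | compound = single dose, 11.9 µM final nominal, 0.9% final DMSO | detection = Kinase-Glo luminescence, ATP depletion format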
SKN-1 inh: C. elegans SKN-1 inhibition; 0.49% of 360,000 active; inhibition, % at 21.8 µM; AID 624304; C. elegans VP596 Pgst-4::GFP/RFP ratio, acrylamide-induced, 24 h;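 active means interference check ratio from 0.5 to 1.5 plus GFP to RFP signal ratio inhibition reaching or exceeding a fixed threshold, cut at about 30% in these data, passing the limit was not always enough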
GC-A act: GC-A (human) enzyme activation; activation, % at 10 µM; P16066; 0.14% of 370,000 active; AID 1671463; HEK293 GC-A cells, cGMP TR-FRET, EC30 ANP; 0% at EC30 ANP, 100% saturating ANP; in the data active means activation above about 40%
Bfl-1 A1 inh: inhibitors of the anti-apoptotic protein A1, read as caspase activation. 0.066% of 330,000 active. AID 2462. MEF A1-2A-BIM cells, Caspase-Glo 3/7 luminescence, 3 h; percent of clofoctol response, vehicle zero. caspase activation, % (test concentration not listed);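 active means over half of replicate activation scores above 10%, or exactly half above 10 with the replicate mean above 10; inconclusive means replicate mean below 10 yet half the replicates above 10; inactive means over half of replicates below 10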
MT1-MMP act inh: inhibitors of human MT1-MMP activation; P50281; HT1080 RFP-PRO-GFP cells, GFP/RFP ratio fluorescence, overnight; percent of plate control window, DMSO zero; GFP/RFP ratio change, % at 20 µM; 0.061% of 360,000 active; AID 651647;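 active means GFP/RFP ratio change of at least 30% with cell ATP level not reduced by more than half and red fluorescence within 50% of control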
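Assay system: HT1080 cells carrying an RFP-PRO-GFP reporter | Dosing: Single dose of 20 µM compound, 1% DMSO final | Incubation: Cells overnight before dosing, compound overnight, 37 °C, 5% CO2 | Evaluation: GFP/RFP fluorescence ratio | Control set: DMSO and RFP-L50D-GFP cell wells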
MT1-MMP act val: validation of inhibitors of human MT1-MMP activation; shares compounds with MT1-MMP act inh; HT1080 RFP-PRO-GFP cells, GFP and RFP fluorescence ratio, overnight; inhibition, % at 20 µM; 10% of 200 active;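 active means inhibition of at least 50% in the primary cell screen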
A number is an active result; . = inactive; ? = inconclusive; / = not tested or not shown. A selection: hits, their analogues and other compounds. The true share with any hit is near 1.1%.

SMILES	NPR2 activator	Tb MetRS inh	SKN-1 inh	GC-A act	Bfl-1 A1 inh	MT1-MMP act inh	MT1-MMP act val
C#CCNC(=O)C[C@H]1C[C@@]2(C(=O)OC)C(=C[C@H](C3CCCC3)O[C@@H]2C)N(Cc2ccc(Cl)cc2Cl)C1=O	.	/	/	.	/	/	/
CCN1/C(=C2/SC(=S)N(C)C2=O)C=Cc2cc(C)ccc21	.	.	.	.	.	31.2	.
CN1/C(=C\C(=S)NC(=O)c2ccc([N+](=O)[O-])cc2)C(C)(C)c2ccccc21	.	.	.	.	.	42	.
Nc1ccc(N2CCCCC2)cc1N1CCCCC1	.	.	.	.	.	47	.
C[C@H]1/C=C/CC(=O)N[C@@H](c2ccc3ccccc3c2)[C@@H](C)/C=C/CC(=O)N[C@H]1c1ccc2ccccc2c1	.	/	/	.	/	/	/
COc1cc(/C=C2\SC(=O)N(CC(=O)Nc3cccc(C)c3)C2=O)cc([N+](=O)[O-])c1O	.	.	.	.	/	.	/
Cc1cc2cc(CNC(=O)C3CCCC3)ccc2n1C	.	.	.	.	.	34.6	.
CC(C)(C)c1ccc(S(=O)(=O)N2CCCC2C(=O)N2CCN(c3ccccc3)CC2)cc1 (stereo not drawn)	.	/	/	.	/	/	/
COc1cc(OC)cc(C(=O)Nc2ccc(-c3nc4ccccc4o3)cc2)c1	.	.	.	.	.	31	.
COc1cc(/C=N/c2oc(C)c(C)c2C#N)cc(Br)c1O	.	.	.	.	.	33	.
COc1cc(C(=O)Nc2ccc(O)cc2C(=O)O)ccc1OC(C)=O	.	.	.	.	.	36.9	.
COc1cc(/C=C2\SC(=O)N(c3ccccc3Cl)C2=O)cc([N+](=O)[O-])c1O	.	.	.	.	/	31	.
C=CCCC(=O)N[C@H]1CC[C@@]23CCCN2C(=O)CCC[C@H]3[C@H]1C	.	/	/	.	/	/	/
O=C(O)c1cc(N=Nc2c(O)ccc3ccccc23)cc(C(=O)O)c1	.	.	.	.	/	32.9	.
CC1(C)CC(=Cc2cc(O)ccc2[N+](=O)[O-])C(=O)c2ccccc21	/	.	.	/	/	.	/
O=C(/C=C/Nc1ccc(F)cc1)c1cccs1	.	.	.	.	.	.	/
O=c1[nH]nc(CNc2ccc(O)cc2)c2ccccc12	.	.	.	.	.	49	.
Clc1ccccc1Cn1nnc2c(NCCN3CCOCC3)ncnc21	.	.	.	.	.	.	/
O=C1c2cccc(Cl)c2C(=O)c2c1cccc2N1CCCC1	.	.	.	.	.	46.1	.
Cc1ccccc1N=C/C=C1\N(C)c2ccccc2C1(C)C	.	.	.	.	.	55.8	.
COc1ccc2c(c1)NC(=O)[C@@]2(CCN1C(=O)c2ccccc2C1=O)c1[nH]c2ccccc2c1CCN1C(=O)c2ccccc2C1=O	.	/	/	.	/	/	/
Oc1ccc(N=Nc2c(O)ccc3ccccc23)cc1	.	.	.	.	.	73.2	.
COc1ccc(CN(CCN2CCOCC2)C(=O)c2cc(F)ccc2C)cc1OC	.	/	/	.	/	/	/
COc1cc(N(C)C)ccc1C=c1c2ccccc2n2c1cc(-c1ccccc1)[n+]2C	.	.	.	.	/	65	65
O=C1c2cccc(NCCCNCCO)c2C(=O)c2cccc(NCCCNCCO)c21	.	.	.	.	/	68	55
SMILES	NPR2 activator	Tb MetRS inh	SKN-1 inh	GC-A act	Bfl-1 A1 inh	MT1-MMP act inh	MT1-MMP act val
CCc1cc2c(NCc3ccco3)ncnc2s1	.	.	.	.	.	34	.
Cc1cc(=O)n2[nH]c(-c3ccc(C(C)(C)C)cc3)cc2n1	.	.	.	.	.	34.4	.
Cc1cc2cc(CNC(=O)Cc3ccc([N+](=O)[O-])cc3)ccc2n1C	.	.	39.3	.	.	41.6	.
Cc1cccc(NC(=O)NCCCCc2ccccc2)c1	.	.	.	.	.	.	/
CCCc1ccc(C#N)c(SC2CC(=O)N(c3ccc(OC)cc3)C2=O)n1 (stereo not drawn)	.	.	.	.	.	32.0	.
COc1cccc(NC(=S)NCc2ccc3c(c2)cc(C)n3C)c1	.	.	.	.	/	37.5	.
Cc1ccccc1Cn1cc(CN2[C@@H](CC(C)C)COc3cccc(F)c3S2(=O)=O)nn1	.	/	/	.	/	/	/
S=c1[nH]nc(-c2cc(-c3ccccc3)n[nH]2)n1/N=C/c1cccc2ccccc12	.	/	/	.	/	/	/
COCCN1C(=O)c2ccccc2C1c1nc2ccccc2[nH]1 (stereo not drawn)	.	.	.	.	/	.	/
FCCCOc1ccc(/C=N/OCc2c(Cl)cccc2Cl)cc1	.	.	.	.	.	.	/
CSCCCNC(=O)c1oc(=O)c2ccccc2c1-c1ccc(C)cc1	.	/	/	.	/	/	/
Cc1ccc(-c2c(NC(=O)c3ccc(F)cc3)nc3ncccn23)cc1	.	/	/	.	/	/	/
CCOc1cccc(C(=O)Nc2cccc(-c3nnc(-c4ccccc4)o3)c2)c1	.	.	.	.	.	.	/
NC(=O)CSc1nnc(COc2cccc3ccccc23)o1	.	.	.	.	.	.	/
CS(=O)(=O)Nc1ccc(C2=NN(C(=O)c3ccccc3)C(c3cccs3)C2)cc1 (stereo not drawn)	.	.	.	.	.	.	/
CC(=O)c1cccc(S(=O)(=O)N2CCC(C(=O)NC3CCCC3)CC2)c1	.	.	.	.	/	39.7	.
O=C(CN1C2=NCCN2c2ccccc21)c1ccc2c(c1)OCO2	.	.	.	.	.	.	/
C[N+]1=C(/C=C/Nc2ccccc2Cl)C(C)(C)c2ccccc21	.	.	.	.	.	52	.
COC(=O)[C@]12C[C@H](CC(=O)NCC34CC5CC(CC(C5)C3)C4)C(=O)N(Cc3ccco3)C1=C[C@H](C(C)(C)C)O[C@@H]2C	.	/	/	.	/	/	/
O=C(NC1CCCCN(Cc2ccc(OC(F)(F)F)cc2)C1=O)c1ccc2ccccc2c1 (stereo not drawn)	.	/	/	.	/	/	/
Cc1cc(N(CCO)CCO)ccc1N=Nc1cc(F)ccc1F	.	.	.	.	.	33.0	.
COc1cc(-c2cnc3c(NC=O)cc(-c4ccccc4)cn23)cc(OC)c1OC	.	.	.	.	/	.	/
O=Nc1c(-c2c(O)[nH]c3cc(Br)ccc23)[nH]c2ccccc12	.	.	.	.	.	77	70
Cc1cccc(NC(=S)NCc2ccc3c(c2)cc(C)n3C)c1C	.	.	.	.	.	40.5	.
Cc1cc(/C=C2/C(=O)N(C)C(=S)N2C)c(C)n1C1CC1	.	.	.	.	.	.	/
CC/C(=N\Nc1ccc([N+](=O)[O-])cc1[N+](=O)[O-])c1ccc(O)cc1	.	.	.	.	.	35.3	.

Source: PubChem BioAssay
